Laboratory results from PMC5724766 (Bioorganic & medicinal chemistry, 2016).

Columns and labels:
proteasome = details: cited from earlier work; for IC50: read-out: IC50, proteasome inhibition
[1] = biological target: purified human 20S proteasome, tryptic (β2)-like activity (Homo sapiens, UniProt Q99436); test: 20S proteasome trypsin-like; assay type: biochemical
In short: (§1)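 Purified human 20S proteasome (1 nM) in 50 mM Tris-HCl pH 7.5 with 0.03% SDS and 50 μM fluorogenic substrate at 37 °C: Z-LLE-AMC for caspase-like activity, Z-ARR-AMC for trypsin-like activity. Released aminomethylcoumarin read at ex 380/em 460 nm every minute for 30 min. Maximum fluorescence increase per minute gives the specific activity of each sample.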

[2] = biological target: purified human 20S proteasome, caspase (β1)-like activity (Homo sapiens, UniProt P28072); test: 20S proteasome caspase-like; assay type: biochemical
In short: as §1

CCN(CC)CCCC(C)Nc1ccnc2cc(Cl)ccc12 (stereo not drawn) [chloroquine]
proteasome inhibitory activity (in words) (proteasome): millimolar activity

O=C1C(Cl)=C(Nc2ccc(S(=O)(=O)Nc3ccccn3)cc2)C(=O)c2ccccc21 [PI-083]
IC50 (proteasome): ~1 µM

Cc1cc(C)c2cc(C3=CCCCC3)c(C)nc2c1 [Compound 7, 3-Cyclohexenyl-2,5,7-trimethylquinoline]
IC50 [1]: > 25 µM

Cc1nc2ccc(N3CCCCC3)cc2cc1C1=CCCCC1 [Compound 25, 3-Cyclohexenyl-2-methyl-6-piperidinylquinoline]
IC50 [2]: 10.9 µM
inhibition of tryptic-like activity (in words) ([1]; purified human 20S proteasome, Suppl. Fig. S6): not the tryptic-like activity

Nc1ccc(O)c2ncccc12 [5-AHQ, 5-amino-8-hydroxyquinoline]
IC50 (proteasome): 0.6 to 5 µM
